The source made the active and inactive calls. The rule behind the calls is not given here.
Legend:
MCF7 [1] = test: Antiproliferative activity against human MCF7 cells assessed as reduction in cell proliferation in RPMI containing 10% FBS incubated for 5 days by Cell-titer-Glo assay; type: functional, cell-based; details: MCF7, 120 h
Summary of the method: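 MCF-7 cells, 640/well in RPMI with 10% FBS and 20 mM HEPES, adhered overnight; 10-point 1:5 dilution series (10–0.000005 µM final) for 5 days. CellTiter-Glo luminescence, cell-free medium background subtracted, percent viability vs untreated cells; n ≥ 3.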

Estrogen receptor = biological target: T1, Estrogen receptor (Homo sapiens, UniProt P03372); test: Induction of ERalpha degradation in human MCF7 cells in phenol red free RPMI medium containing 5% charcoal dextran-treated FBS incubated for 4 hrs by SP1 and anti-ER rabbit monocolnal antibody based in-cell Western assay
T1 sequence (P03372 whole entry): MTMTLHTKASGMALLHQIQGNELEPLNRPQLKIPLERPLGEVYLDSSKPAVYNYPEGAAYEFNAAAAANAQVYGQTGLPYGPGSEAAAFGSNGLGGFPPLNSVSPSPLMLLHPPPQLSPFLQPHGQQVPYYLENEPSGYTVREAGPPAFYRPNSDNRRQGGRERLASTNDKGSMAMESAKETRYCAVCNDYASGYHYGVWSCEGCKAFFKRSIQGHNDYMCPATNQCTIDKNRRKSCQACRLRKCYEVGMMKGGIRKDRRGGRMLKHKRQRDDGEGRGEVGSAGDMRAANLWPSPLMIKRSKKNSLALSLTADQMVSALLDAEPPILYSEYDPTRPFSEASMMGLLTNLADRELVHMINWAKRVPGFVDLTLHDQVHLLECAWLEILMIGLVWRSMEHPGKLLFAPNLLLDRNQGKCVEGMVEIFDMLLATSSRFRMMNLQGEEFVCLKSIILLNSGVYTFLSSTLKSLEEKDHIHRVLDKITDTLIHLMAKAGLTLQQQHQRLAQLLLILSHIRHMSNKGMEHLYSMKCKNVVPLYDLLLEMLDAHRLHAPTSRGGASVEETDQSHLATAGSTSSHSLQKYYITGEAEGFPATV

[2] = AUC in mouse at 10 mg/kg, po; type: ADME, organism-based; details: in vivo
Summary of the method: (§1)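 Mouse or rat PK: single intravenous dose 3 mg/kg or oral dose 10 mg/kg, vehicle PEG400/PVP/Tween 80/0.5% CMC in water (9:0.5:0.5:90).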

Rattus norvegicus [3] = test: In-vivo agonist activity at ERalpha in CD-IGS rat assessed as increase in uterine wet weight at 10 mg/kg, po dosed daily for 3 days by gavage and measured 24 hrs after last dose by immature rat uterine wet weight assay; type: functional, organism-based
Summary of the method: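 Immature CD-IGS rats given compound orally for 3 days without ethynyl estradiol (agonist mode); on day 4, 24 h after dosing, uterus removed and weighed; wet weight normalized to total body weight.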

Rattus norvegicus [4] = test: Reduction in uterine wet weight in ethynyl estradiol-stimulated CD-IGS rat at 10 mg/kg, po dosed daily for 3 days by gavage followed 15 mins later by 0.1 mg/kg, po ethynyl estradiol and measured 24 hrs after last dose by immature rat uterine wet weight assay; type: functional
Summary of the method: (§2)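 Female immature CD-IGS rats, 21 days old on arrival; oral gavage of vehicle or compound daily for 3 days, ethynyl estradiol 0.1 mg/kg orally 15 min after each dose. Day 4, 24 h post-dose, plasma taken, then uterus removed and weighed. Reduction = 100 x (VehicleEE – Cpd)/(VehicleEE – Vehicle).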

[5] = AUC (0 to infinity) in mouse at 10 mg/kg, po; type: ADME, organism-based; parameters: dose 10 mg/kg, route oral, time infinity; details: in vivo
[6] = Cmax in rat at 10 mg/kg, po; type: ADME, organism-based; parameters: dose 10 mg/kg, route oral; details: in vivo; summary of the method: as §1
[7] = Clearance in rat at 3 mg/kg, iv; type: ADME, organism-based; details: in vivo; summary of the method: as §1
[8] = Oral bioavailability in mouse at 10 mg/kg; type: ADME, organism-based; details: in vivo; summary of the method: as §1
[9] = Half life in rat at 3 mg/kg, iv; type: ADME, organism-based; details: in vivo; summary of the method: as §1
[10] = Volume of distribution at steady state in rat at 3 mg/kg, iv; type: ADME, organism-based; details: in vivo, read-out: Vdss; summary of the method: as §1
[11] = Oral bioavailability in rat at 10 mg/kg; type: ADME, organism-based; details: in vivo; summary of the method: as §1
[12] = Clearance in mouse at 3 mg/kg, iv; type: ADME, organism-based; details: in vivo; summary of the method: as §1
[13] = AUC in human MCF7 cells xenografted nu/nu mouse implanted with 17beta-estradiol time release pellets dosed orally once daily for 4 weeks; type: ADME, organism-based; details: in vivo, po
Rattus norvegicus [14] = test: Reduction in uterine wet weight in ethynyl estradiol-stimulated CD-IGS rat at 1 mg/kg, po dosed daily for 3 days by gavage followed 15 mins later by 0.1 mg/kg, po ethynyl estradiol and measured 24 hrs after last dose by immature rat uterine wet weight assay; type: functional; summary of the method: as §2
MCF7 [15] = test: Antitumor activity against human MCF7 cells xenografted in nu/nu mouse model of tamoxifen-resistant breast cancer xenograft implanted with 17beta-estradiol time release pellets assessed as reduction tumor volume at 60 mg/kg, po qd for 4 weeks; type: functional, organism-based
Summary of the method: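 Female nu/nu mice with 0.72 mg 60-day 17β-estradiol pellets bearing MCF-7 tumors, pretreated with oral tamoxifen citrate; at ~150-250 mm3 (mean 200 mm3) randomized, tamoxifen stopped, then dosed daily for 4 weeks; tumor volume (length x width2/2) and body weight twice weekly.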

MCF7 [16] = test: Antitumor activity against human MCF7 cells xenografted in nu/nu mouse model of tamoxifen-sensitive breast cancer xenograft implanted with 17beta-estradiol time release pellets assessed as reduction tumor volume at 6 mg/kg, po qd for 4 weeks; type: functional, organism-based
[17] = Half life in mouse at 3 mg/kg, iv; type: ADME, organism-based; details: in vivo; summary of the method: as §1
[18] = Cmax in mouse at 10 mg/kg, po; type: ADME, organism-based; parameters: dose 10 mg/kg, route oral; details: in vivo; summary of the method: as §1
[19] = Volume of distribution at steady state in mouse at 3 mg/kg, iv; type: ADME, organism-based; details: in vivo, read-out: Vdss; summary of the method: as §1
[20] = AUC (0 to infinity) in rat at 10 mg/kg, po; type: ADME, organism-based; parameters: dose 10 mg/kg, route oral, time infinity; details: in vivo

SMILES	IC50 (MCF7 [1]) [nM]	IC50 (Estrogen receptor) [nM]	also measured
CC1=C(c2cccc(O)c2)C(c2ccc(OC[C@H](C)N3CCC3)cc2)Oc2ccc(O)cc21 (stereo partly specified)	0.1	0.9	
CC1=C(c2cccc(O)c2)C(c2ccc(OC[C@@H](C)N3CC[C@@H](C)C3)cc2)Oc2ccc(O)cc21 (stereo partly specified)	0.2	0.3	
CC1=C(c2cccc(O)c2)C(c2ccc(OCCN3CC(C)C3)cc2)Oc2ccc(O)cc21 (stereo unspecified)			IC50 (Estrogen receptor; mcf7): 0.3 nM
CC1=C(c2cccc(O)c2)C(c2ccc(OCCN3CCCC3)cc2)Oc2ccc(O)cc21 (stereo unspecified)	0.3	0.4	
CC1=C(c2ccc(O)cc2)C(c2ccc(OC[C@H](C)N3CC[C@@H](C)C3)cc2)Oc2cc(O)ccc21 (stereo partly specified)	0.2	0.3	AUC [2]: 120 ng·h/mL
CC1=C(c2cccc(O)c2)C(c2ccc(OC[C@H](C)N3CCCCC3)cc2)Oc2ccc(O)cc21 (stereo partly specified)	0.1	0.2	
CC1=C(c2cccc(O)c2)C(c2ccc(OCCN3CCCCC3)cc2)Oc2ccc(O)cc21 (stereo unspecified)	0.2	0.2	
CC1=C(c2cccc(O)c2)C(c2ccc(OCCN3CCC3)cc2)Oc2ccc(O)cc21 (stereo unspecified)	0.2	0.3	
CC1=C(c2cccc(O)c2)C(c2ccc(OC[C@@H](C)N3CCCC3)cc2)Oc2ccc(O)cc21 (stereo partly specified)	0.2	0.3	Activity (Rattus norvegicus [3]): Active; inhibition (INH) (Rattus norvegicus [4]): 84%
CC1=C(c2cccc(S(C)(=O)=O)c2)C(c2ccc(OC[C@H](C)N3CC[C@@H](C)C3)cc2)Oc2ccc(O)cc21 (stereo partly specified)	4.3	1.4	
CC1=C(c2cccc(O)c2)C(c2ccc(OC[C@@H](C)N3CC[C@H](C)C3)cc2)Oc2ccc(O)cc21 (stereo partly specified)	0.2	0.2	
CC1=C(c2cccc(O)c2)C(c2ccc(OC[C@H](C)N3CCCC3)cc2)Oc2ccc(O)cc21 (stereo partly specified)	0.2	0.4	
CC1=C(c2cccc(O)c2)C(c2ccc(OCCN3CCC(C)CC3)cc2)Oc2ccc(O)cc21 (stereo unspecified)	0.2	0.2	
CC1=C(c2ccc(F)cc2)C(c2ccc(OC[C@H](C)N3CC[C@@H](C)C3)cc2)Oc2ccc(O)cc21 (stereo partly specified)			AUC(0-inf) [5]: 2000 ng·h/mL; Cmax [6]: 280 ng/mL; clearance [7]: 21 mL/min/kg; bioavailability [8]: 35%; AUC [2]: 2000 ng·h/mL; half-life [9]: 7.4 h; Vd [10]: 12 L/kg; bioavailability [11]: 54%; clearance [12]: 30 mL/min/kg; AUC at 672 h [13]: 36000 ng·h/mL; inhibition (INH) (Rattus norvegicus [14]): 111%; Activity (MCF7 [15]): inactive; IC50 (Estrogen receptor; mcf7): 0.4 nM; Activity (MCF7 [16]): Active; half-life [17]: 5.2 h; Cmax [18]: 170 ng/mL; Vd [19]: 11 L/kg; AUC(0-inf) [20]: 4500 ng·h/mL
CC1=C(c2cccc(O)c2)C(c2ccc(OC[C@H](C)N3CC[C@@H](C)C3)cc2)Oc2cc(O)ccc21 (stereo partly specified)	0.3	0.2	AUC [2]: 50 ng·h/mL
CC1=C(c2cccc(O)c2)C(c2ccc(OCCN3CC[C@@H](C)C3)cc2)Oc2ccc(O)cc21 (stereo partly specified)	0.2	0.4	
